Reference: ChEMBL document CHEMBL1138558, “Synthesis of some new 1,2,4-triazoles, their Mannich and Schiff bases and evaluation of their antimicrobial activities” (2009)
The source made the active and inactive calls. No cut-off for these calls is given here.

Key:
Format in all cases: functional
Staphylococcus aureus [1] = assay: Antimicrobial activity against Staphylococcus aureus ATCC 25923 at 10 ug after 18 hrs by agar-well diffusion method; details: ATCC 25923, 18 h, read-out: IZ
[2] = system: Yersinia pseudotuberculosis; assay: Antimicrobial activity against Yersinia pseudotuberculosis ATCC 911 at 10 ug after 18 hrs by agar-well diffusion method; details: ATCC 911, 18 h, read-out: IZ
In short: (§1)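 Bacteria suspended in Mueller Hinton broth at about 10⁶ cfu/mL, flood-inoculated onto Mueller Hinton agar and dried. Test substance placed into 5-mm wells bored with a sterile cork-borer. Incubation 18 h at 35 °C, then the inhibition zone around each well measured.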

Enterococcus faecalis [3] = assay: Antimicrobial activity against Enterococcus faecalis ATCC 29212 at 10 ug after 18 hrs by agar-well diffusion method; details: ATCC 29212, 18 h, read-out: IZ
Escherichia coli [4] = assay: Antimicrobial activity against Escherichia coli ATCC 25922 at 10 ug after 18 hrs by agar-well diffusion method; details: ATCC 25922, 18 h, read-out: IZ; in short: as §1
Pseudomonas aeruginosa [5] = assay: Antimicrobial activity against Pseudomonas aeruginosa ATCC 27853 at 10 ug after 18 hrs by agar-well diffusion method; details: ATCC 27853, 18 h, read-out: IZ
Bacillus cereus [6] = assay: Antimicrobial activity against Bacillus cereus 702 Roma at 10 ug after 18 hrs by agar-well diffusion method; details: read-out: IZ
Candida tropicalis [7] = assay: Antimicrobial activity against Candida tropicalis ATCC 13803 at 5 ug after 18 hrs by agar-well diffusion method; details: ATCC 13803, 18 h, read-out: IZ
In short: (§2)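 Yeast suspended in Mueller Hinton broth and diluted to about 10⁶ cfu/mL, then flood-inoculated onto Sabouraud Dextrose Agar and dried. 5-mm wells cut with a sterile cork-borer and filled with test substance. Plates incubated 18 h at 35 °C. Read-out is the zone of inhibition.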

Candida albicans [8] = assay: Antimicrobial activity against Candida albicans ATCC 60193 at 5 ug after 18 hrs by agar-well diffusion method; details: ATCC 60193, 18 h, read-out: IZ; in short: as §2
Staphylococcus aureus [9] = assay: Antimicrobial activity against Staphylococcus aureus ATCC 25923 at 10 mg/mL after 18 hrs by agar-well diffusion method
In short: (§3)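 Agar-well diffusion: each bacterium suspended in Mueller Hinton broth at about 10⁶ cfu/mL, flood-inoculated onto Mueller Hinton agar and dried. 5-mm wells were cut with a sterile cork-borer and filled with the test solution. Plates were incubated 18 h at 35 °C. The read-out was the diameter of the inhibition zone.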

[10] = system: Yersinia pseudotuberculosis; assay: Antimicrobial activity against Yersinia pseudotuberculosis ATCC 911 at 10 mg/mL after 18 hrs by agar-well diffusion method; in short: as §1
Pseudomonas aeruginosa [11] = assay: Antimicrobial activity against Pseudomonas aeruginosa ATCC 27853 at 10 mg/mL after 18 hrs by agar-well diffusion method; in short: as §3
Escherichia coli [12] = assay: Antimicrobial activity against Escherichia coli ATCC 25922 at 10 mg/mL after 18 hrs by agar-well diffusion method; in short: as §3
Enterococcus faecalis [13] = assay: Antimicrobial activity against Enterococcus faecalis ATCC 29212 at 10 mg/mL after 18 hrs by agar-well diffusion method; in short: as §3
Bacillus cereus [14] = assay: Antimicrobial activity against Bacillus cereus 702 Roma at 10 mg/mL after 18 hrs by agar-well diffusion method; in short: as §3
Candida tropicalis [15] = assay: Antimicrobial activity against Candida tropicalis ATCC 13803 at 10 mg/mL after 18 hrs by agar-well diffusion method
In short: (§4)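 Candida cultures were suspended in Mueller Hinton broth at about 10⁶ cfu/mL, flood-inoculated onto Sabouraud dextrose agar and dried. Test solution was loaded into 5-mm wells bored in the agar. Plates were incubated 18 h at 35 °C, and activity was scored as the inhibition zone around each well.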

Candida albicans [16] = assay: Antimicrobial activity against Candida albicans ATCC 60193 at 10 mg/mL after 18 hrs by agar-well diffusion method; in short: as §4

SMILES	inhibition zone (IZ) (Staphylococcus aureus [9])	inhibition zone (IZ) [10]	inhibition zone (IZ) (Pseudomonas aeruginosa [11])	inhibition zone (IZ) (Escherichia coli [12])	inhibition zone (IZ) (Enterococcus faecalis [13])	inhibition zone (IZ) (Bacillus cereus [14])	inhibition zone (IZ) (Candida tropicalis [15])	inhibition zone (IZ) (Candida albicans [16])	also measured
CC1(C)S[C@@H]2[C@H](NC(=O)[C@H](N)c3ccccc3)C(=O)N2[C@H]1C(=O)O [AMPICILLIN]	–	–	–	–	–	–	–	–	zone of inhibition at 10 µg/disc (Staphylococcus aureus [1]): 35 mm; zone of inhibition at 10 µg/disc [2]: 18 mm; zone of inhibition at 10 µg/disc (Enterococcus faecalis [3]): 10 mm; zone of inhibition at 10 µg/disc (Escherichia coli [4]): 10 mm; zone of inhibition at 10 µg/disc (Pseudomonas aeruginosa [5]): 18 mm; zone of inhibition at 10 µg/disc (Bacillus cereus [6]): 15 mm
OC(Cn1cncn1)(Cn1cncn1)c1ccc(F)cc1F [FLUCONAZOLE]	–	–	–	–	–	–	–	–	zone of inhibition at 5 µg/disc (Candida tropicalis [7]): 25 mm; zone of inhibition at 5 µg/disc (Candida albicans [8]): 25 mm
Sc1nnc(-c2ccncc2)n1-c1ccccc1	inactive	inactive	inactive	inactive	inactive	inactive	inactive	inactive	–
Cc1ccc(N(C)c2nnc(CSc3nnc(-c4ccncc4)n3-c3ccccc3)s2)cc1	–	–	–	–	–	–	inactive	inactive	zone of inhibition at 10000 µg/mL (Staphylococcus aureus [9]; ATCC 25923, 18 h, read-out: IZ): 22 mm; zone of inhibition at 10000 µg/mL ([10]; ATCC 911, 18 h, read-out: IZ): 16 mm; zone of inhibition at 10000 µg/mL (Pseudomonas aeruginosa [11]; ATCC 27853, 18 h, read-out: IZ): 15 mm; zone of inhibition at 10000 µg/mL (Escherichia coli [12]; ATCC 25922, 18 h, read-out: IZ): 28 mm; zone of inhibition at 10000 µg/mL (Enterococcus faecalis [13]; ATCC 29212, 18 h, read-out: IZ): 7 mm; zone of inhibition at 10000 µg/mL (Bacillus cereus [14]; read-out: IZ): 17 mm
CCOC(=O)CSc1nnc(-c2ccncc2)n1-c1ccccc1	inactive	inactive	inactive	inactive	inactive	inactive	–	–	zone of inhibition at 10000 µg/mL (Candida tropicalis [15]; ATCC 13803, 18 h, read-out: IZ): 13 mm; zone of inhibition at 10000 µg/mL (Candida albicans [16]; ATCC 60193, 18 h, read-out: IZ): 13 mm
NNC(=O)CSc1nnc(-c2ccncc2)n1-c1ccccc1	inactive	inactive	inactive	inactive	inactive	inactive	inactive	inactive	–
